Laboratory results as given in ChEMBL document CHEMBL1255451, “Genetic basis of multidrug resistance in Acinetobacter clinical isolates in Taiwan” (2010).
≈ marks a conversion by molar mass, not a printed value. Calls of active or inactive are those of the source. The rule behind the calls is not given here.

Key:
Type in all cases: functional
Acinetobacter baumannii [1] = test: Antimicrobial activity against Acinetobacter baumannii 6AB11 harboring ISAba1-blaOXA-66 gene by Etest
Acinetobacter baumannii [2] = test: Antimicrobial activity against Acinetobacter baumannii 6AB15 harboring ISAba1-blaOXA-23 and blaOXA-66 gene by Etest
Acinetobacter baumannii [3] = test: Antimicrobial activity against Acinetobacter baumannii ATCC 15151 by Etest
Acinetobacter baumannii [4] = test: Antimicrobial activity against Acinetobacter baumannii ATCC 15151 harboring plasmid AT801 by Etest
Acinetobacter baumannii [5] = test: Antimicrobial activity against Acinetobacter baumannii ATCC 15151 harboring ISAba1-blaOXA-23 gene by Etest
Acinetobacter baumannii [6] = test: Antimicrobial activity against Acinetobacter baumannii ATCC 15151 harboring ISAba1-blaOXA-66 gene by Etest
Acinetobacter sp. = test: Antimicrobial activity against Acinetobacter sp. harboring aacA4 gene assessed as percent resistant isolates
How it was run: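 Isolates: 75 nonduplicated Acinetobacter clinical isolates collected at one Taipei hospital in 2006 and identified with API 20NE. Susceptibility was tested on the Vitek 2 automated system using the AST-GN09 Gram-negative card.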

Compound | MIC (Acinetobacter baumannii [1]) | MIC (Acinetobacter baumannii [2]) | MIC (Acinetobacter baumannii [3]) | MIC (Acinetobacter baumannii [4]) | MIC (Acinetobacter baumannii [5]) | MIC (Acinetobacter baumannii [6]) | Activity (Acinetobacter baumannii [5]) | Activity (Acinetobacter baumannii [6]) | Activity (Acinetobacter sp.)
CC1(C)S[C@@H]2[C@H](NC(=O)[C@H](N)c3ccccc3)C(=O)N2[C@H]1C(=O)O [AMPICILLIN] | ≥ 32 µg/mL | ≥ 32 µg/mL | 16 µg/mL (≈ 45.8 µM) | 32 µg/mL (≈ 91.6 µM) | ≥ 32 µg/mL | ≥ 32 µg/mL | – | – | –
C[C@@H](O)[C@H]1C(=O)N2C(C(=O)O)=C(S[C@@H]3CN[C@H](C(=O)N(C)C)C3)[C@H](C)[C@H]12 [MEROPENEM] | 16 µg/mL (≈ 41.7 µM) | ≥ 16 µg/mL | 0.25 µg/mL (≈ 0.652 µM) | 0.25 µg/mL (≈ 0.652 µM) | ≥ 16 µg/mL | ≥ 16 µg/mL | – | – | –
CCN1CCN(C(=O)N[C@@H](C(=O)N[C@@H]2C(=O)N3[C@@H]2SC(C)(C)[C@@H]3C(=O)O)c2ccccc2)C(=O)C1=O [PIPERACILLIN] | ≥ 128 µg/mL | ≥ 128 µg/mL | 16 µg/mL (≈ 30.9 µM) | ≥ 128 µg/mL | ≥ 128 µg/mL | ≥ 128 µg/mL | – | – | –
NCC[C@H](O)C(=O)N[C@@H]1C[C@H](N)[C@@H](O[C@H]2O[C@H](CN)[C@@H](O)[C@H](O)[C@H]2O)[C@H](O)[C@H]1O[C@H]1O[C@H](CO)[C@@H](O)[C@H](N)[C@H]1O | – | – | – | – | – | – | Active | Active | –
C[C@@H](O)[C@H]1C(=O)N2C(C(=O)O)=C(SCCNC=N)C[C@H]12 [IMIPENEM ANHYDROUS] | ≥ 32 µg/mL | ≥ 32 µg/mL | 0.25 µg/mL (≈ 0.835 µM) | 0.25 µg/mL (≈ 0.835 µM) | ≥ 16 µg/mL | ≥ 32 µg/mL | – | – | –
O=C(O)c1cn(C2CC2)c2cc(N3CCNCC3)c(F)cc2c1=O | – | – | – | – | – | – | Active | Active | –
CC(C)(O/N=C(\C(=O)N[C@@H]1C(=O)N2C(C(=O)[O-])=C(C[n+]3ccccc3)CS[C@H]12)c1csc(N)n1)C(=O)O [CEFTAZIDIME] | ≥ 64 µg/mL | ≥ 64 µg/mL | 4 µg/mL (≈ 7.32 µM) | 4 µg/mL (≈ 7.32 µM) | 8 µg/mL (≈ 14.6 µM) | 4 µg/mL (≈ 7.32 µM) | – | – | –
CO/N=C(\C(=O)N[C@@H]1C(=O)N2C(C(=O)[O-])=C(C[N+]3(C)CCCC3)CS[C@H]12)c1csc(N)n1 [CEFEPIME] | ≥ 64 µg/mL | ≥ 64 µg/mL | 4 µg/mL (≈ 8.32 µM) | 4 µg/mL (≈ 8.32 µM) | ≥ 64 µg/mL | 4 µg/mL (≈ 8.32 µM) | – | – | –
GENTAMICIN | – | – | – | – | – | – | Active | Active | 66%
C[C@H]1COc2c(N3CCN(C)CC3)c(F)cc3c(=O)c(C(=O)O)cn1c23 | – | – | – | – | – | – | Active | Active | –
NC[C@H]1O[C@H](O[C@H]2[C@H](O)[C@@H](O[C@H]3O[C@H](CO)[C@@H](O)[C@H](N)[C@H]3O)[C@H](N)C[C@@H]2N)[C@H](N)C[C@@H]1O [TOBRAMYCIN] | – | – | – | – | – | – | Active | Active | 66%
